The record followed here is ChEMBL document CHEMBL4811303, “Synthesis and evaluation of trypanocidal activity of derivatives of naturally occurring 2,5-diphenyloxazoles” (Bioorg Med Chem, 2021).

The test system of data set [1] is Trypanosoma brucei rhodesiense. In words: Trypanocidal activity against Trypanosoma brucei rhodesiense assessed as reduction in intracellular ATP production incubated for 72 hrs by CellTiter-Glo luminescent cell viability assay. Format: functional, organism-based. Put shortly: (§1)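 Bloodstream trypanosomes in 96-well culture were exposed to compound in 5-fold serial dilutions from 25 µg/mL to 1.6 ng/mL for 72 h. Seeding and temperature: T. b. brucei, T. b. gambiense and T. b. rhodesiense at 5×10^3 cells/mL and 37 °C; T. evansi at 1×10^4 cells/mL and 37 °C; T. congolense at 2×10^5 cells/mL and 33 °C. Viability was read as intracellular ATP by CellTiter-Glo luminescence. Three replicates; IC50 calculated.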
A general note: In ATP-based viability assays light output follows the ATP content of the culture.

A short description of data set [2]: Selectivity index, ratio of IC50 for cytotoxicity against bovine MDBK cells to IC50 for Trypanocidal activity against Trypanosoma evansi.
A short description of data set [3]: Selectivity index, ratio of IC50 for cytotoxicity against bovine MDBK cells to IC50 for Trypanocidal activity against Trypanosoma brucei rhodesiense.
A further data set concerns Trypanosoma congolense. In words: Trypanocidal activity against Trypanosoma congolense assessed as reduction in intracellular ATP production incubated for 72 hrs by CellTiter-Glo luminescent cell viability assay. The data set is classed as functional, organism-based. In outline: as §1
The test system of data set [4] is Trypanosoma brucei gambiense. In words: Trypanocidal activity against Trypanosoma brucei gambiense assessed as reduction in intracellular ATP production incubated for 72 hrs by CellTiter-Glo luminescent cell viability assay. Format: functional, organism-based. Put shortly:
as §1

Data set [5] in a line: Selectivity ratio of IC50 for trypanocidal activity against Trypanosoma congolense to trypanocidal activity against Trypanosoma evansi. The data set is classed as functional.
The nature of data set [6]: Selectivity index, ratio of IC50 for cytotoxicity against bovine MDBK cells to IC50 for Trypanocidal activity against Trypanosoma brucei brucei. Particulars: cattle.
The subject of data set [7] is Trypanosoma brucei brucei. In words: Trypanocidal activity against Trypanosoma brucei brucei assessed as reduction in intracellular ATP production incubated for 72 hrs by CellTiter-Glo luminescent cell viability assay. The data set is classed as functional, organism-based. Put shortly: as §1
A further data set deals with Trypanosoma evansi. In words: Trypanocidal activity against Trypanosoma evansi assessed as reduction in intracellular ATP production incubated for 72 hrs by CellTiter-Glo luminescent cell viability assay. Format: functional, organism-based. In outline: as §1
Data set [8] is described as follows: Selectivity index, ratio of IC50 for cytotoxicity against bovine MDBK cells to IC50 for Trypanocidal activity against Trypanosoma congolense.
In a further data set the test system is MDBK cells (Bos taurus). In words: Cytotoxicity against bovine MDBK cells assessed as reduction in cell viability incubated for 72 hrs by CCK8 assay. Background: Tetrazolium dyes change colour on reduction, which living cells bring about.
Data set [9] can be described thus: Selectivity index, ratio of IC50 for cytotoxicity against bovine MDBK cells to IC50 for Trypanocidal activity against Trypanosoma brucei gambiense. The note with it: cattle.

As to `Oc1ccccc1-c1coc(-c2cccc(O)c2O)n1`, the IC50 (usually the concentration needed to halve the response being measured) in [1] came out at 1.5 µM; with Trypanosoma congolense, 0.85 µM; in data set [4], 1.6 µM; in [7], 1.3 µM; in the data set with Trypanosoma evansi it was 0.42 µM; in the data set on MDBK cells (Bos taurus), 9.7 µM. The selectivity ratio in data set [2] was 23; in data set [3], 6.4; in data set [6], 7.5; in data set [8], 11; in [9], 6.1. In addition, in data set [5], the Ratio IC50 turned out to be 2.
`COc1ccc(-c2cnc(-c3cccc(OC)c3OC)o2)c(OC)c1`: the half-inhibitory concentration (IC50) was 28.7 µM in data set [1]; 1.5 µM in the data set on Trypanosoma congolense; 31.2 µM in [4]; 35.4 µM in [7]; 28.2 µM with Trypanosoma evansi; more than 293 µM in the data set with MDBK cells (Bos taurus). The selectivity ratio was more than 10 in data set [2]; more than 10 in data set [3]; more than 8.3 in data set [6]; more than 190 in data set [8]; more than 9.4 in [9].
Regarding `COc1cccc(-c2ncc(-c3ccc4ccccc4c3)o2)c1OC`, the IC50 in data set [1] was 71.7 µM; with Trypanosoma congolense, 45.8 µM; in data set [4], 51.7 µM; in data set [7] it was 71.5 µM; with Trypanosoma evansi it was 71.2 µM; in the data set on MDBK cells (Bos taurus), 42.7 µM. For the same compound, the selectivity ratio is 0.6 in data set [2]; 0.6 in data set [3]; 0.6 in data set [6]; 0.93 in data set [8]; 0.83 in data set [9].
On to `COc1cccc(-c2ncc(-c3c(OC)cccc3OC)o2)c1OC`, for which the IC50 is 32.2 µM in data set [1]; 7.7 µM with Trypanosoma congolense; 25.8 µM in data set [4]; 31.6 µM in [7]; 26.6 µM in the data set with Trypanosoma evansi; 91.6 µM with MDBK cells (Bos taurus). In addition, the selectivity ratio was 3.4 in data set [2]; 2.8 in data set [3]; 2.9 in data set [6]; 12 in [8]; 3.5 in [9].
`COc1cccc(-c2ncc(-c3ccccc3C)o2)c1OC`: the concentration for half-maximal inhibition (IC50) in data set [1] amounted to 40 µM; in the data set on Trypanosoma congolense, 3 µM; in data set [4] it was 40 µM; in [7] it was 39.1 µM; in the data set on Trypanosoma evansi it was 36 µM; with MDBK cells (Bos taurus), 56.9 µM. For the same compound, the selectivity ratio was found to be 1.6 in data set [2]; 1.4 in [3]; 1.5 in [6]; 19 in data set [8]; 1.4 in [9].
On to `CC(=O)Oc1ccc(OC(C)=O)c(-c2ncc(-c3ccccc3OC(C)=O)o2)c1`, for which the IC50 in data set [1] was found to be 56 µM; in the data set on Trypanosoma congolense, 14.4 µM; in data set [4] it was 55.3 µM; in [7] it was 33.6 µM; with Trypanosoma evansi, 34 µM; in the data set with MDBK cells (Bos taurus), 64.2 µM. Also, the selectivity ratio stood at 1.9 in data set [2]; 1.1 in [3]; 1.9 in data set [6]; 4.4 in data set [8]; 1.2 in data set [9].
For `Oc1ccc(O)c(-c2ncc(-c3ccccc3O)o2)c1`, the IC50 in data set [1] is 84.2 µM; in the data set on Trypanosoma congolense, 9.5 µM; in data set [4], 80.9 µM; in data set [7] it was 25.9 µM; in the data set with Trypanosoma evansi it was 22.2 µM; in the data set on MDBK cells (Bos taurus) it was 77.4 µM. The selectivity ratio is 3.5 in [2]; 0.92 in [3]; 3 in data set [6]; 8.2 in [8]; 0.96 in data set [9].
`CC(=O)Oc1ccccc1-c1cnc(-c2cccc(OC(C)=O)c2OC(C)=O)o1`: the half-maximal inhibitory concentration (IC50) in data set [1] turned out to be 2.5 µM; in the data set with Trypanosoma congolense, 0.8 µM; in [4], 6.5 µM; in data set [7], 4.6 µM; with Trypanosoma evansi it was 5.6 µM; in the data set on MDBK cells (Bos taurus), 5.3 µM. Besides, the selectivity ratio in data set [2] amounted to 0.96; in data set [3], 2.1; in data set [6] it was 1.2; in [8], 6.6; in data set [9] it was 0.82.
`COc1cccc(-c2cnc(-c3ccc(OC)c(OC)c3OC)o2)c1OC`: the IC50 in data set [1] is 64.5 µM; in the data set on Trypanosoma congolense, 51.3 µM; in [4], 63.1 µM; in data set [7] it was 64.1 µM; with Trypanosoma evansi, 19.9 µM; in the data set on MDBK cells (Bos taurus) it was more than 269 µM. In addition, the selectivity ratio was more than 14 in [2]; more than 4.2 in data set [3]; more than 4.2 in data set [6]; more than 5.3 in [8]; more than 4.3 in data set [9].
Regarding `COc1ccccc1-c1cnc(-c2cccc(OC)c2OC)s1`, the IC50 came out at 29.6 µM in [1]; 5.7 µM in the data set with Trypanosoma congolense; 31.4 µM in data set [4]; 32 µM in data set [7]; 30.9 µM in the data set with Trypanosoma evansi; 114 µM with MDBK cells (Bos taurus). Besides, the selectivity ratio worked out at 3.7 in data set [2]; 3.9 in data set [3]; 3.6 in data set [6]; 20 in data set [8]; 3.6 in data set [9].
As to `COc1cccc(-c2cnc(-c3cccc(OC)c3)o2)c1`, the IC50 in data set [1] was 66.5 µM; in the data set on Trypanosoma congolense, 21.4 µM; in data set [4], 66.9 µM; in data set [7] it was 62.2 µM; with Trypanosoma evansi it was 53.9 µM; in the data set on MDBK cells (Bos taurus) it was more than 355 µM. Besides, the selectivity ratio was more than 6.6 in data set [2]; more than 5.3 in data set [3]; more than 5.7 in data set [6]; more than 17 in [8]; more than 5.3 in data set [9].
On to `CC(=O)Oc1ccc(OC(C)=O)c(-c2cnc(-c3cc(OC(C)=O)ccc3OC(C)=O)o2)c1`, for which the IC50 was 47.4 µM in data set [1]; 16.8 µM in the data set with Trypanosoma congolense; 49.8 µM in [4]; 35.2 µM in data set [7]; 44.7 µM in the data set on Trypanosoma evansi; 30 µM with MDBK cells (Bos taurus). Besides, the selectivity ratio in data set [2] is 0.67; in data set [3], 0.63; in data set [6], 0.85; in [8], 1.8; in data set [9] it was 0.6.
Take `Oc1ccccc1-c1nnc(-c2cccc(O)c2O)o1`: the IC50 was 1.9 µM in [1]; 0.67 µM in the data set on Trypanosoma congolense; 1.9 µM in data set [4]; 1.9 µM in [7]; 0.81 µM in the data set on Trypanosoma evansi; 5.9 µM in the data set on MDBK cells (Bos taurus). The selectivity ratio in data set [2] came out at 7.2; in data set [3] it was 3.1; in data set [6], 3.1; in data set [8], 8.8; in data set [9], 3.1.
`COc1ccccc1-c1nnc(-c2cccc(OC)c2OC)o1`: the IC50 is 13.4 µM in data set [1]; 2.7 µM with Trypanosoma congolense; 13.3 µM in data set [4]; 13.3 µM in data set [7]; 7.5 µM in the data set on Trypanosoma evansi; 32.3 µM with MDBK cells (Bos taurus). In addition, the selectivity ratio in [2] amounted to 4.3; in data set [3], 2.4; in [6], 2.4; in data set [8], 12; in data set [9] it was 2.4.
